Measurements as given in ChEMBL document CHEMBL1138115, “The synthesis and aqueous superoxide anion scavenging of water-dispersible lutein esters” (2006).
Where a name gives a salt, the structure may show the parent alone.

Assays:
Assay type in all cases: functional
Details in all cases: Homo sapiens
PMNL [1] = assay: Inhibition of Superoxide radical scavenging activity in 40% EtOH at 0.1 mM in PMA-stimulated PMN
Summary of the method: (§1)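 Human PMNs were isolated by Percoll gradient (density 1.080 g/mL) from fresh venous blood of a single volunteer and suspended in PAG-CM buffer (PIPES pH 7.4, HSA, glucose, 1 mM CaCl2/MgCl2). 1 × 10⁶ cells were preincubated 5 min with compound in water or 40% EtOH, then stimulated with PMA (1 ng/mL). Superoxide was spin-trapped with DEPMPO (10 mM) and read by X-band EPR. Results are mean % signal inhibition, N=3 per formulation except one N=1.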

PMNL [2] = assay: Inhibition of Superoxide radical scavenging activity in water at 0.1 mM in PMA-stimulated PMN; summary of the method: as §1
PMNL [3] = assay: Inhibition of Superoxide radical scavenging activity in water at 1.0 mM in PMA-stimulated PMN; summary of the method: as §1
PMNL [4] = assay: Inhibition of Superoxide radical scavenging activity in water at 3.0 mM in PMA-stimulated PMN; summary of the method: as §1
PMNL [5] = assay: Inhibition of Superoxide radical scavenging activity in water at 5.0 mM in PMA-stimulated PMN; summary of the method: as §1

## CC1=CC(OC(=O)CCC(=O)O)CC(C)(C)C1/C=C/C(C)=C/C=C/C(C)=C/C=C/C=C(C)/C=C/C=C(C)/C=C/C1=C(C)CC(OC(=O)CCC(=O)O)CC1(C)C (stereo not given) [LUTEIN DISUCCINATE SODIUM SALT]
PMNL [1]
  inhibition at 100 µM: 5%
PMNL [2]
  inhibition at 100 µM: 0%
PMNL [3]
  inhibition at 1000 µM: 13%
PMNL [4]
  inhibition at 3000 µM: 61.7%
PMNL [5]
  inhibition at 5000 µM: 74.7%

## CC1=CC(OP(=O)(O)O)CC(C)(C)C1/C=C/C(C)=C/C=C/C(C)=C/C=C/C=C(C)/C=C/C=C(C)/C=C/C1=C(C)CC(OP(=O)(O)O)CC1(C)C (stereo not given) [LUTEIN DIPHOSPHATE SODIUM SALT]
PMNL [1]
  inhibition at 100 µM: 18%
PMNL [2]
  inhibition at 100 µM: 0%
PMNL [3]
  inhibition at 1000 µM: 9.3%
PMNL [4]
  inhibition at 3000 µM: 72.3%
PMNL [5]
  inhibition at 5000 µM: 91%
